Screening results as filed in PubChem.
Only some compounds are listed: those with a hit (about 1.9% of all), similar ones and a draw of the others.
proKLK7 act: proKLK7 zymogen activators, primary screen, biochemical, fluorescence intensity; purified proKLK7, EDANS-DABCYL substrate fluorescence; 100% is mature enzyme control, 0% vehicle; activation, % at 7 µM; 370,000 tested, 0.9% active; AID 652039, 2013;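 active = activation above the mean of all tested compounds plus 3 SD, computed per campaign excluding outliers beyond control limits, cut at about 13% in these data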
Target sequence (P49862 whole entry, looked up): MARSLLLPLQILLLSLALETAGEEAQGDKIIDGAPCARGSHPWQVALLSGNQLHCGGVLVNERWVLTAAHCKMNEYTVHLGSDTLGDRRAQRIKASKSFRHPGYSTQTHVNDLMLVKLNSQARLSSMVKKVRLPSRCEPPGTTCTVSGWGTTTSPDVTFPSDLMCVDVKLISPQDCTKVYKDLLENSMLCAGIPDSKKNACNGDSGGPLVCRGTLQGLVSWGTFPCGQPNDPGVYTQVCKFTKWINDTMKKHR
Yeast superoxide: reduction of superoxide in aged yeast, primary screen, HTS | S. cerevisiae aged cells, superoxide DHE fluorescence; active compounds read low | superoxide response (% of plate mean), % at 10 µM | 330,000 tested, 0.18% active | AID 2690, 2010;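 active = superoxide response under a set limit, about three screen SD below normal, cut at about 65% in these data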;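 note: yeast aged for seven days with compound at 30 °C before DHE staining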
Rce1 inh: yeast Rce1p protease inhibitors, primary screen, biochemical, fluorescence, cell-free homogeneous; AID 2563, 2010; yeast membranes, quenched prenylated peptide cleavage fluorescence; CAAX prenyl protease 2 (Saccharomyces cerevisiae (strain ATCC 204508 / S288c)), Q03530; calls only; 290,000 tested, 0.27% active;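 active = fall in fluorescence gain of 50% or more versus controls, with final raw signal at or below 3038400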
Target sequence (Q03530 whole entry, looked up): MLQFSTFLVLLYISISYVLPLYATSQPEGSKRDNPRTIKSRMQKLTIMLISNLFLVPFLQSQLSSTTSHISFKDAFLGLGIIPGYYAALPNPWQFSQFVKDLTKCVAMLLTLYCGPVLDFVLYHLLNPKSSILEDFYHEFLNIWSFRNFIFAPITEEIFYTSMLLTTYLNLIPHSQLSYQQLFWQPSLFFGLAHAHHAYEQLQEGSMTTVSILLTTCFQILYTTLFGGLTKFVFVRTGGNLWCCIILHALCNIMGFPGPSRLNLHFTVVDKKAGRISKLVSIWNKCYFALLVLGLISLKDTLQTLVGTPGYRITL
V-ATPase pHluor: regulators of yeast V-ATPase proton pumping, primary screen, pHLuorin cytosolic pH fluorescence; S. cerevisiae; response, % at 10 µM; 350,000 tested, 0.37% active; in the data active = response mostly above about 7.3%, no sharp cut-off; inactive = mostly below about 5.4%; note: actives read high
T cell modulator: modulators of CD8 T cell-vesicle binding, primary screen, mouse 2C CD8+ T cells, flow cytometry. 2C CD8+ T cell-vesicle binding; active compounds read low. response (vesicle binding), % at 7 µM. 330,000 tested, 0.068% active;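 active = response, share of CD8 T cells binding vesicles, and their 90th percentile fluorescence all below set limits, cut at about 80% in these data, passing the limit was not always enough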;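 note: values below 100% mean blocked vesicle binding to the CD8+ T cells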
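Material: murine 2C transgenic CD8+ T lymphocytes / Also added: QL9-peptide-loaded Drosophila micro-vesicles bearing Ld, ICAM-1 and B7-1 / Schedule: binding step 1.5 h, 37 °C, antibody labelling 20 min, ice / Signal: flow cytometry, PE anti-B7-1 (FL2) versus Alexa647 anti-CD8 (FL8), PFA-fixed / Evaluation: percent CD8+ FL2 mean versus row control / Benchmarks: naked versus QL9-loaded vesicles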
beta cell repl: inducers of MIN6 beta-cell proliferation, primary screen, ATP luminescence, uHTS; proliferation, % at 10 µM; 330,000 tested, 0.29% active; MIN6 cells proliferation, ATPlite luminescence, 48 h; cells starved in 0.2% serum; 100% = growth in 10% serum;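 active = compounds whose signal lies at least 3.5 SD above the mean of all wells on their plate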
proKLK7 act conf: proKLK7 zymogen activators, confirmation, biochemical, fluorescence intensity, triplicate | purified proKLK7, EDANS-DABCYL substrate fluorescence; scaled: vehicle 0, mature enzyme 100 | 3,200 tested, 68% active | activation, % at 7 µM | shares compounds with proKLK7 act;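 active = activation, as change over the incubation, above the mean of all tested compounds plus 3 SD, cut at about 13% in these data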
EDANS interfere: EDANS-DABCYL substrate optical interference, artefact control for kallikrein-7 zymogen activator project, biochemical, fluorescence intensity, high throughput. activation, % at 7 µM. no enzyme, 4 h; solvent 0%, active enzyme control 100%. AID 686952, 2013. 3,200 tested, 80% active. shares compounds with proKLK7 act;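 active = activation above the all-compound mean plus 3 SD, ignoring values outside control-based bounds, cut at about 4.8% in these data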;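 note: value is the 4 h activation minus the activation read at time zero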
EDANS interf: counter-screen for kallikrein-7 activators: EDANS-DABCYL interference, dose response; shares compounds with proKLK7 act; EC50, µM; 250 tested, 20% active; EDANS-DABCYL peptide fluorescence interference, no enzyme;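 active = compounds that raise the fluorescence signal in this interference counterscreen, with EC50 at or below 10 µM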;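 note: intact quenched peptide substrate alone read at 355 nm excitation and 520 nm emission; signal is fluorescence gain from T0 to T4 after four hours at room temperature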
Numbers stand for hits; - = inactive; . = no result shown.

SMILES | proKLK7 act | Yeast superoxide | Rce1 inh | V-ATPase pHluor | T cell modulator | beta cell repl | proKLK7 act conf | EDANS interfere | others
COc1cc(NC(=O)c2cccs2)c(OC)cc1NC(=O)CCC(=O)Nc1ccc(C)cc1 | 123.4 | - | - | - | - | - | - | -
CC1CC(C)CN(C(=O)c2cc3c(=O)n4ccccc4nc3s2)C1 (stereo unspecified) | 14 | - | - | - | - | - | 14 | 12 | EDANS interf=-
CC1=C(C#N)C(c2cccnc2)C2=C(CC(C)(C)CC2=O)N1 (stereo unspecified) | 37.5 | - | - | - | - | - | 66.5 | 52.0 | EDANS interf=-
O=c1[nH]cnc2c1ncn2-c1ccc(N(CCO)CCO)cc1 | - | . | . | - | . | . | . | .
CCCC(=O)NC(=S)Nc1cccc(C(C)=O)c1 | - | - | - | - | - | - | . | .
Cc1cc(=O)oc2cc(O)cc(O)c12 | 65.8 | . | . | - | . | . | 67.3 | 76.4
Cc1cc(C)cc(NC(=O)CSc2ccc(-c3ccccn3)nn2)c1 | - | - | - | - | - | - | . | .
C[C@H](O)[C@@H]1C(=O)N2CCc3ccc(-c4ccccc4)cc3[C@@H]2C[C@@H]1N(C)C(=O)c1ccco1 | - | . | . | - | . | . | . | .
Cc1cccc(-c2nnc(SCC(=O)Nc3ccc(-c4nc5ccc(C)cc5s4)cc3)n2Cc2ccco2)c1 | 67.8 | . | . | . | . | . | 61.7 | 91.6
Cc1cc(C)n2cc(CSCc3ccccc3)nc2n1 | 14 | - | - | - | - | - | 25 | 21 | EDANS interf=-
CC1CCN(Cc2cc(=O)oc3cc(O)c(Cl)cc23)CC1 | 48 | - | - | - | - | - | 70 | 71
CCN1CCN(c2nc3c(C)cccn3c(=O)c2/C=C(\C#N)C(=O)NCCOC)CC1 | 30 | - | - | - | - | - | 20 | 21
O=C(Nc1c(-c2ccc(C(F)(F)F)cc2)nc2ncccn12)c1ccc(F)cc1 | - | . | . | . | . | . | . | .
COc1ccc(C2C3=C(CCCC3=O)N(CC(=O)O)C3=C2C(=O)CCC3)cc1Cl | 26.5 | - | - | - | - | - | 25.7 | 34.3
Cn1c(-c2ccc(C=O)s2)nc2ccccc21 | 47.7 | - | - | - | - | - | 52.3 | 55.6
C[C@H](O)[C@@H]1C(=O)N2CCc3c([nH]c4cccc(-c5ccccc5)c34)[C@@H]2C[C@@H]1N(C)CC1CCCCC1 | - | . | . | . | . | . | . | .
CC(OC(=O)c1ccccc1NCCO)C(=O)NCC(=O)Nc1ccc(F)c(F)c1F (stereo unspecified) | 25.3 | - | - | - | - | - | 82.7 | 73.7
CN(C)c1cccc(C(=O)OCc2cc(=O)oc3cc(O)ccc23)c1 | - | - | - | - | - | - | . | .
Cc1ccc(C(=O)Oc2ccc3ccc(=O)oc3c2)cc1 | 41 | - | - | - | - | - | 111 | 107
CCN1C(=O)c2cccc3c(S(=O)(=O)NCc4cccnc4)ccc1c23 | 53 | - | - | - | - | - | 71 | 78
CC(=O)c1c(C)[nH]c(C(=O)OCC(=O)Nc2ccc3c(c2)OCCO3)c1C | - | - | . | - | - | - | . | .
O=C(COc1ccc2ccc(=O)oc2c1)OCc1ccccc1 | - | - | - | - | - | - | . | .
COc1ccc(OC)c2sc(NC(=O)C3=COCCO3)nc12 | 56.1 | - | - | - | - | - | - | -
Cc1ccccc1CN(C)C[C@@H]1OCc2cnnn2CCCC(=O)N([C@H](C)CO)C[C@H]1C | - | . | . | - | . | . | . | .
CCS(=O)(=O)Nc1ccc(-c2ccc(NS(=O)(=O)CC)c(OC)c2)cc1OC | - | - | - | - | - | - | . | .
SMILES | proKLK7 act | Yeast superoxide | Rce1 inh | V-ATPase pHluor | T cell modulator | beta cell repl | proKLK7 act conf | EDANS interfere | others
CCn1c(=O)c(CCC(=O)N2CCN(c3ccccn3)CC2)c(C)c2c(C)nn(-c3cccc(C)c3)c21 | - | - | - | - | - | - | . | .
COCCCNC(=O)c1ccc2nc3ccccc3c(=O)n2c1 | 30.8 | - | - | - | . | - | 60.0 | 67.9
COC(=O)CSc1nc(C)cc(C)c1C#N | 57.5 | - | - | - | - | - | 124.7 | 121.1
COc1cccc(CN(C(=O)c2cccc(OC)c2)C2CCS(=O)(=O)C2)c1 (stereo unspecified) | - | - | - | - | - | - | . | .
Cc1ccc2nc(-c3ccc(NC(=O)CSc4nnc(Cc5cccs5)n4C)cc3)sc2c1 | 149.4 | . | . | . | . | . | 157.3 | 86.4
Cc1ccc(NC(=O)CSc2nnc(-c3cccnc3)n2Cc2ccco2)c(C)c1 | - | . | . | . | . | . | . | .
Cc1ccc2[nH]c(CCN(C)C)c(CN3CCOCC3)c2c1 | - | - | . | - | - | - | . | .
COc1ccc(C2=NN(c3ccc(C(=O)O)cc3)C(c3ccc(OC)c(OC)c3)C2)cc1 (stereo unspecified) | 66.8 | - | - | - | - | - | 64.9 | 63.1
CC1Nc2ccccc2C(=O)N1NS(=O)(=O)c1ccccc1 (stereo unspecified) | 21.4 | - | - | - | - | - | - | 4.5
CCN(CC)Cc1c(O)ccc2c(=O)c(Oc3ccccc3OC)coc12 | 14.8 | - | - | - | - | - | 43.8 | 33.4 | EDANS interf=8.57
CCCc1cc(=O)oc2cc(C)cc(OCC(=O)N3CCC(C(=O)O)CC3)c12 | 16 | - | - | - | - | - | 13 | 16
COCCN(C(=O)Cc1cccs1)c1nnc(-c2ccncc2)s1 | 17.3 | - | - | - | - | - | 40.0 | 42.2
C=CCn1c(SCC(=O)Nc2ccc(C(=O)OCC)cc2)nnc1-c1cccs1 | - | - | - | - | - | - | . | .
Cn1c(-c2cccs2)nc2ccccc21 | - | - | - | - | - | - | . | .
N=c1c(C(=O)NCCN2CCOCC2)cc2c(=O)n3ccccc3nc2n1CCCN1CCOCC1 | 14 | - | - | - | - | - | - | 5.0
